The source of these data is the EternaBench riboswitch data.

The term apparent Kd denotes a dissociation constant that holds for the conditions of the assay.

The subject of this data set is MS2 coat protein. Briefly: apparent Kd, MS2 coat protein; higher = weaker binding; RNA-MaP array; FMN 200 µM where present. The method in brief: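 Binding was read on Illumina sequencing-chip clusters where stalled E. coli RNA polymerase had transcribed each design. A titration of SNAP-549-labelled MS2 coat protein began at 0.7 or 1.5 nM and doubled to 3 µM, once without ligand and once with constant ligand, in 100 mM Tris-HCl pH 7.5, 80 mM KCl, 4 mM MgCl2, BSA, DTT, yeast tRNA and Tween-20. The apparent Kd is the median of filtered per-cluster binding-curve fits, based on green signal normalised to red-channel RNA signal and control-cluster median Fmax.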

Setting [1] is: designed as: ON switch for flavin mononucleotide, no ligand.
[2] abbreviates: ligand present: flavin mononucleotide, designed as: ON switch for flavin mononucleotide.
[3] abbreviates: designed as: OFF switch for flavin mononucleotide, no ligand.
The mark [4] stands for this setting: ligand present: flavin mononucleotide, designed as: OFF switch for flavin mononucleotide.

With “GUAGCAUACCGAGGAUAUUCAGGGCUUAAAUAAACAUGAGGAUCACCCAUGUGGCGAAAGCCUAGGGAGAAGGCGGAAUGCUAC”, the “apparent Kd” value under setting [1] was 0.0146 µM and the “apparent Kd” value under setting [2] worked out at 0.0134 µM.

For “AAGGAUCGAGGAUAUACAUAGAUACAGAUUCAUGUAGAACUACAUGAGGAUCACCCAUGUAGAAGGCGAUCAUA”, the “apparent Kd” value was 0.0271 µM under setting [3] and 0.127 µM under setting [4].

Regarding “AUACCACGAGGAUAUCGUCUAUUCCACAUGAGGAUCACCCAUGUUAUCCAUGUUUCGUUUCGAGAAGGCGUGGGUU”, the “apparent Kd” value by setting is: under setting [3], 0.0599 µM; under setting [4], 0.0429 µM.

Regarding “ACGACUAGAGGAUAUACAUGAGGAUCACCCAUGUAACUGUCAGGAGACUGACGGAGAUGUAGAAGGCUAGUCGA”, the “apparent Kd” value is, setting by setting: under setting [3], 0.0166 µM; under setting [4], 0.0392 µM.

In the case of “CGAUGUUAUGCAGGAUAUCUCUCUUGUUAGAGGAGAGAAGGGCAUAGGGAGACAUACGCCUUAUUACAUGAGGAUCACCCAUGU”, the “apparent Kd” value reads like this: under setting [3], 0.00938 µM; under setting [4], 0.00824 µM.

As to “UUCGAGCCAAGGCUCGCGAGUACACAGGAUAUGAAAAGUCACAUGAGGAUCACCCAUGUCCAAAAUCAGAAGGGUGAGACUAAG”, the “apparent Kd” value under setting [1] came out at 0.52 µM and the “apparent Kd” value under setting [2] came out at 0.101 µM.

In the case of “CGUAGGAUGCAGAAGGCAUGAACAUGAGGAUCACCCAUGUCAAAAGACAUGAGGAUAUGCAUCCUACGAAAAGUGCGAAAGCAC”, the “apparent Kd” value is 0.0175 µM under setting [1] and 0.0056 µM under setting [2].

Take “AGUAAAGGCCUGAGGUGUCCGAACAUGAGGAUCACCCAUGUAGAGGAUAUAGGUGGAAGUGACGCCUAGAAGGCUACGUGUCAU”: the “apparent Kd” value reads like this: under setting [3], 0.0088 µM; under setting [4], 0.011 µM.

Take “UUUUAACAUGAGGAUCACCCAUGUGAGGAUAUCGAAAUUUAUAUUAAUAUUAAUUAAACGAGAAGGCACAUUUU”: the “apparent Kd” value by setting is: under setting [3], 0.0615 µM; under setting [4], 0.0864 µM.

As for “GUGUACGCAGGAUAUACAUGAGGAUCACCCAUGUGAAUAAGAUAGAAUAAGAUAAAGUGUAGAAGGGCGAGUGU”, the “apparent Kd” value reads like this: under setting [3], 0.0352 µM; under setting [4], 0.0349 µM.

For the sequence “ACAUGAGGAUCACCCAUGUGAUGAUCUCCCAUGUCAUAUUUCAGAAGGCUCGCGUGUUUGAUGAGAGAGGAUAUGGAAUAUGCG”, the “apparent Kd” value under setting [3] came to 0.208 µM and the “apparent Kd” value under setting [4] amounted to 0.152 µM.

With “CAUUAUUAUCGAGGAUAUCCUAUUGAAAUUCUGGGAGAAGGCGGACUCAACAUGAGGAUCACCCAUGUGAGACGGGUGCUAGGG”, the “apparent Kd” value is 0.0268 µM under setting [3] and 0.0252 µM under setting [4].

Regarding “GUACUGAAGCUUUGCUUUAGUCGUACAUGAGGAUCACCCAUGUAGGAUAUGGUAAGCUUUGCUUACUAGAAGGAUAGAGUGAUC”, the “apparent Kd” value by setting is: under setting [3], 0.119 µM; under setting [4], 0.0502 µM.

As to “GUGACGAAUGUAGGAUAUGCUGAGGAAUACUCAGCAGAAGGACAUGAGGAUCACCCAUGUCAUCCUAAUAAUAAAUAACGUCAC”, the “apparent Kd” value under setting [3] came to 0.0123 µM and the “apparent Kd” value under setting [4] was determined as 0.0174 µM.

As to “AAGAGAGCAGGAUAUCGGUUUUGCGACAUGAGGAUCACCCAUGUGAGCCGAGUCCAACGCCGAGAAGGGCUAAAAU”, the “apparent Kd” value came out at 0.0625 µM under setting [3] and 0.336 µM under setting [4].

For “AGCUAGUACCGAGGAUAUACAUACAUGAGGAUCACCCAUGUAUACAUGAAUUUAUGAGACUACAUGUAGAAGGCGGUACUAGCA”, the “apparent Kd” value is, setting by setting: under setting [1], 0.0589 µM; under setting [2], 0.0159 µM.

For “GGACGUCACAUCUACAUGAGGAUCACCCAUGUCAAAAGACAUGAGGAUAUGCUUCCUAAUUGGAAGCAGAAGGCAUGGACGUCC”, the “apparent Kd” value by setting is: under setting [1], 1.21 µM; under setting [2], 0.0675 µM.

As for “GGUCCAUUAUGAGGAUAUGGCACCUUAUUGGUGCCAGAAGGCAUGUCUAUAGACAUGAGGAUCACCCAUGUAUUAAUUUGGACC”, the “apparent Kd” value under setting [1] was found to be 0.36 µM and the “apparent Kd” value under setting [2] was 0.0414 µM.

As for “AACGCGUCAGGAUAUAGCGUAACUUAGGUAGUACGACCAUACUAGAAGGGACAUGAGGAUCACCCAUGUGGGUA”, the “apparent Kd” value reads like this: under setting [3], 0.232 µM; under setting [4], 0.112 µM.

Regarding “UGAUAACAUGUAGGAUAUGCAGCAUUGACCACUGCAGAAGGACAUGAGGAUCACCCAUGUACCCAUACUAUGGGAUCACGCAAU”, the “apparent Kd” value amounted to 0.0459 µM under setting [3] and 0.195 µM under setting [4].
